Test results as given in ChEMBL document CHEMBL1148520, “5-(Dimethoxymethyl)-2'-deoxyuridine: a novel gem diether nucleoside with anti-orthopoxvirus activity” (J Med Chem, 2006).

What was measured:
HFF = test: Cytotoxicity against HFF cell line by neutral red toxicity assay; assay type: functional; conditions: Homo sapiens
In short: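 Confluent uninfected HFF monolayers exposed to various drug concentrations for 7 days at 37 °C. Viability read by neutral red uptake. CC50 is the concentration reducing neutral red uptake by 50%.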

Vaccinia virus = test: Antiviral activity against vaccinia virus Copenhagen assessed as plaque reduction in HFF cells; assay type: functional, organism-based; conditions: Orthopoxvirus vaccinia
Cowpox virus [1] = test: Antiviral activity against cowpox virus Brighton by plaque reduction in HFF cells; assay type: functional, organism-based
Cowpox virus [2] = test: Antiviral activity against cowpox virus Brighton measured as cytopathogenicity in HFF cells; assay type: functional, organism-based

| Structure (SMILES) | CC50 (HFF) [µM] | EC50 (Vaccinia virus) [µM] | EC50 (Cowpox virus [1]) [µM] | EC50 (Cowpox virus [2]) [µM] |
| --- | --- | --- | --- | --- |
| CCOC(OCC)c1cn(C2C[C@H](OC(C)=O)[C@@H](COC(C)=O)O2)c(=O)[nH]c1=O (stereo not given in full) | > 300 | 79 | 25.8 | 52.4 |
| COC(OC)c1cnc(O)nc1O | > 300 |  |  | > 300 |
| CC(=O)OC[C@H]1OC(n2cc(C3OCCCO3)c(=O)[nH]c2=O)C[C@@H]1OC(C)=O (stereo not given in full) | > 300 |  |  | > 300 |
| CC(=O)OC[C@H]1OC(n2cc(C=O)c(=O)[nH]c2=O)C[C@@H]1OC(C)=O (stereo not given in full) | > 300 |  |  | > 300 |
| COC(OC)c1cn(C2C[C@H](OC(C)=O)[C@@H](COC(C)=O)O2)c(=O)[nH]c1=O (stereo not given in full) | > 300 |  |  | > 300 |
| COC(OC)c1cn(C2C[C@H](O)[C@@H](CO)O2)c(=O)[nH]c1=O (stereo not given in full) | > 300 | 9 | 7.4 | 11.7 |
| O=Cc1cn([C@H]2C[C@H](O)[C@@H](CO)O2)c(=O)[nH]c1=O | > 300 |  |  | > 300 |
| CC(=O)OC[C@H]1OC(n2cc(C3OCCO3)c(=O)[nH]c2=O)C[C@@H]1OC(C)=O (stereo not given in full) | > 300 |  |  | > 300 |
| CCOC(OCC)c1cn(C2C[C@H](O)[C@@H](CO)O2)c(=O)[nH]c1=O (stereo not given in full) | > 300 |  |  | > 60 |
| O=c1[nH]c(=O)n(C2CC(O)[C@@H](CO)O2)cc1C1OCCO1 (single isomer, unassigned) | > 300 |  |  | > 300 |
| O=c1[nH]c(=O)n(C2CC(O)[C@@H](CO)O2)cc1C1OCCCO1 (single isomer, unassigned) | > 300 |  |  | > 300 |
| Nc1ccn(C[C@@H](CO)OCP(=O)(O)O)c(=O)n1 [CIDOFOVIR] | > 300 | 9 | 9 | 8.3 |
